The values below come from ChEMBL document CHEMBL4414551, “Design, Synthesis, and Biological Evaluation of Substituted 4,6-Dihydrospiro[[1,2,3]triazolo[4,5-b]pyridine-7,3'-indoline]-2',5(3H)-dione Analogues as Potent NS4B Inhibitors for the Treatment of Dengue Virus Infection” (J Med Chem, 2019).

Series [1] can be described thus: Cytotoxicity in human HuH7 replicon cells infected with Dengue virus 2 NGC assessed as reduction in cell viability incubated for 48 hrs by Cell-titer-Glo reagent based assay. More on the design: species or system Huh-7. Put shortly: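 Huh7 cells or Huh7 replicon cells plated, then held at 37 °C with 5% CO₂ overnight. Exposed to 2-fold serial compound dilutions for 48 h, in duplicate. Viability read with CellTiter-Glo and normalized to 0.45% DMSO wells set at 100%. CC50 from four-parameter logistic fit.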

The subject of series [2] is dengue virus type 1. The series can be described thus: Antiviral activity against Dengue virus 1 WestPac infected in human HuH7 replicon cells expressing Renilla luciferase and neomycin-resistance genes assessed as reduction in viral replication incubated for 48 hrs by luciferase reporter replicon-based assay. The settings on record: Huh-7, 48 h. Format: functional, organism-based. An outline of the steps: (§1)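 Huh7 cells stably carrying a Renilla luciferase/neomycin-resistance replicon (DENV-1 WestPac, DENV-2 NGC, DENV-3 D3MY05-34640 or DENV-4 D4MY01-22713). Cells seeded at 10k per well and incubated overnight at 37 °C, 5% CO2. Then exposed to 2-fold serial compound dilutions for 48 h, in duplicate. Luciferase read with a live-cell substrate. EC50 from four-parameter logistic fit.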
In general terms: In antiviral work, replicon cells carry a viral genome segment that copies itself.

In series [3] the test system is dengue virus type 2. The series can be described thus: Antiviral activity against Dengue virus 2 NGC infected in human HuH7 replicon cells expressing Renilla luciferase and neomycin-resistance genes assessed as reduction in viral replication incubated for 48 hrs by luciferase reporter replicon-based assay. In kind it is functional, organism-based. The settings on record: Huh-7, 48 h. An outline of the steps: as §1

For series [4], the system named is dengue virus type 3. The series can be described thus: Antiviral activity against Dengue virus 3 D3MY05-34640 infected in human HuH7 replicon cells expressing Renilla luciferase and neomycin-resistance genes assessed as reduction in viral replication incubated for 48 hrs by luciferase reporter replicon-based assay. Format: functional, organism-based. The settings on record: D3MY05-34640, Huh-7, 48 h. Put shortly:
as §1

Series [5] has as its system dengue virus type 4. The series can be described thus: Antiviral activity against Dengue virus 4 D4MY01-22713 infected in human HuH7 replicon cells expressing Renilla luciferase and neomycin-resistance genes assessed as reduction in viral replication incubated for 48 hrs by luciferase reporter replicon-based assay. The settings on record: D4MY01-22713, Huh-7, 48 h. Format: functional, organism-based. An outline of the steps:
as §1

Structures are written as SMILES.

For `Cc1ccc(CN2C(=O)[C@]3(CC(=O)Nc4c3nnn4[C@@H](C)c3ccc(Cl)cc3)c3cc(Cl)ccc32)cn1`, the CC50 (commonly the concentration that lowers cell viability or growth by half) at 48 h in series [1] is above 10 µM. For the same compound, the EC50 (as a rule, the concentration needed to bring the measured effect to its halfway point) is above 5 µM in series [2], 150 nM in series [3], 11 nM in series [4] and above 5 µM in series [5].

In the case of `C[C@@H](c1ccc(Cl)cc1)n1nnc2c1NC(=O)C[C@]21C(=O)N(CC2CC2)c2ccc(Cl)cc21`, the CC50 at 48 h in series [1] is above 10 µM. For the same compound, the EC50 was 3.1 µM in series [2], 110 nM in series [3], 17 nM in series [4] and above 5 µM in series [5].

For the compound `C[C@@H](c1ccc(Cl)cc1)n1nnc2c1NC(=O)C[C@]21C(=O)N(Cc2cc(C(C)(C)C)cc(C(C)(C)C)c2)c2ccc(Cl)cc21`, in series [1], the CC50 at 48 h is above 10 µM. Moreover, the EC50 in series [2] was 4.6 µM; in series [3], above 10000 nM; in series [4], 5900 nM; in series [5] it was 4.9 µM.

Regarding `C[C@@H](c1ccc(Cl)cc1)n1nnc2c1NC(=O)C[C@]21C(=O)N(CCCCCCCCBr)c2ccc(Cl)cc21`, in series [1], the half-maximal cytotoxic concentration (CC50) at 48 h was above 10 µM. In addition, the half-maximal effective concentration (EC50) in series [3] was above 5000 nM.

With `C[C@@H](c1ccc(Cl)cc1)n1nnc2c1NC(=O)C[C@]21C(=O)N(Cc2ccc(F)cc2)c2ccc(Cl)cc21`, in series [1], the CC50 at 48 h is above 10 µM. Also, the EC50 in series [2] is 5 µM; in series [3] it was 160 nM; in series [4], 48 nM; in series [5], 10 µM.

In the case of `C#CCN1C(=O)[C@]2(CC(=O)Nc3c2nnn3[C@@H](C)c2ccc(Cl)cc2)c2cc(Cl)ccc21`, the cytotoxic concentration (CC50) at 48 h in series [1] is above 10 µM. In addition, the EC50 in series [2] was above 5 µM; in series [3], 69 nM; in series [4], 3 nM; in series [5], above 5 µM.

For the compound `C[C@@H](c1ccc(Cl)cc1)n1nnc2c1NC(=O)C[C@]21C(=O)N(CCCCCCCCCCN(C)C)c2ccc(Cl)cc21`, the CC50 at 48 h in series [1] is above 10 µM. For the same compound, the EC50 is 2.7 µM in series [2], 3500 nM in series [3], 98 nM in series [4] and 3.5 µM in series [5].

Take `CC(C)N1C(=O)[C@]2(CC(=O)N(C(C)C)c3c2nnn3[C@@H](C)c2ccc(Cl)cc2)c2cc(Cl)ccc21`: the cytotoxic concentration (CC50) at 48 h in series [1] was above 10 µM. Further, the EC50 in series [2] was 3.8 µM; in series [3], above 10000 nM; in series [4], 1500 nM; in series [5], 3 µM.

As for `CCCCCCN1C(=O)[C@]2(CC(=O)Nc3c2nnn3[C@@H](C)c2ccc(Cl)cc2)c2cc(Cl)ccc21`, in series [1], the CC50 at 48 h was above 10 µM. Further, the EC50 in series [2] is 0.83 µM; in series [3], 810 nM; in series [4], 140 nM; in series [5] it was above 5 µM.

`CCOC(CN1C(=O)[C@]2(CC(=O)Nc3c2nnn3[C@@H](C)c2ccc(Cl)cc2)c2cc(Cl)ccc21)OCC`: in series [1], the CC50 at 48 h was above 10 µM. Also, the EC50 in series [2] is above 5 µM; in series [3], 290 nM; in series [4], 76 nM; in series [5], above 5 µM.

Turning to `C[C@@H](c1ccc(Cl)cc1)n1nnc2c1NC(=O)C[C@]21C(=O)N(CCN2CCCCC2)c2ccc(Cl)cc21`, the CC50 at 48 h in series [1] was above 10 µM. The concentration for a half-maximal effect (EC50) in series [2] is above 5 µM; in series [3], 74 nM; in series [4] it was 5 nM; in series [5], above 5 µM.

For the compound `C[C@@H](c1ccc(Cl)cc1)n1nnc2c1NC(=O)C[C@]21C(=O)N(Cc2ccc(Cl)c(F)c2)c2ccc(Cl)cc21`, the CC50 at 48 h in series [1] was above 10 µM. Also, the EC50 in series [2] stood at 1.5 µM; in series [3], 4000 nM; in series [4], 290 nM; in series [5], 5.1 µM.

As for `C[C@@H](c1ccc(Cl)cc1)n1nnc2c1NC(=O)C[C@]21C(=O)N(CC(=O)O)c2ccc(Cl)cc21`, the CC50 at 48 h in series [1] was above 10 µM. Moreover, in series [3], the EC50 came out at 2400 nM.

As for `C[C@@H](c1ccc(Cl)cc1)n1nnc2c1NC(=O)C[C@]21C(=O)N(CCCCCCBr)c2ccc(Cl)cc21`, the CC50 at 48 h in series [1] was above 10 µM. Moreover, in series [3], the EC50 turned out to be 3000 nM.
